The species entered for one data set is Homo sapiens. Kind of data set: Inhibition of histidine-tagged human DNA polymerase gamma using poly(dA)/oligo(dT)18 (A/T = 2/1) and dTTP as the DNA template-primer and nucleotide substrate at 10 uM after 60 mins. A digest of the protocol: (§1)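 Compound in DMSO, sonicated 30 s. Premixed 0 °C, 10 min with enzyme (0.05 units) in 50 mM Tris-HCl pH 7.5, 1 mM DTT, 50% glycerol, 0.1 mM EDTA, then added to standard reaction mixture. Template-primers: poly(dA)/oligo(dT)18 (2/1) for pols, oligo(dT)18 for TdT, poly(rA)/oligo(dT)18 for HIV-1 RT, with [3H]dTTP. 60 min at 37 °C (Taq 74 °C). Activity relative to no-inhibitor control; mean ± SE of three experiments.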

Another data set addresses Deoxyribonuclease-1 (Bos taurus, UniProt P00639). The experiment in a line: Inhibition of bovine deoxyribonuclease I by agarose gel electrophoresis.
In data set [1] the target is DNA-directed DNA/RNA polymerase mu (Homo sapiens, UniProt Q9NP87). Kind of data set: Inhibition of His-tagged human DNA polymerase mu using poly(dA)/oligo(dT)18 (A/T = 2/1) and dTTP as the DNA template-primer and nucleotide substrate after 60 mins. In outline:
as §1

Data set [2] has as its target DNA-directed DNA polymerase (Enterobacteria phage T4, UniProt P04415). The experiment in a line: Inhibition of T4 pol using poly(dA)/oligo(dT)18 (A/T = 2/1) and dTTP as the DNA template-primer and nucleotide substrate after 60 mins. More on the design: species or system Tequatrovirus T4. A digest of the protocol:
as §1

Data set [3] in a line: Inhibition of cauliflower DNA polymerase alpha using poly(dA)/oligo(dT)18 (A/T = 2/1) and dTTP as the DNA template-primer and nucleotide substrate after 60 mins. More on the design: species or system Brassica oleracea var. botrytis. A digest of the protocol: as §1
The nature of data set [4]: Inhibition of calf DNA polymerase alpha using poly(dA)/oligo(dT)18 (A/T = 2/1) and dTTP as the DNA template-primer and nucleotide substrate after 60 mins. More on the design: species or system Bos taurus. A digest of the protocol: as §1
In another data set the target is DNA polymerase kappa (Homo sapiens, UniProt Q9UBT6). Kind of data set: Inhibition of C-terminal His6-tagged human DNA polymerase kappa (amino acids 1 to 560) using poly(dA)/oligo(dT)18 (A/T = 2/1) and dTTP as the DNA template-primer and nucleotide substrate after 60 mins. A digest of the protocol: as §1
Chain of DNA polymerase kappa (Q9UBT6 whole entry, the tested form may be a part): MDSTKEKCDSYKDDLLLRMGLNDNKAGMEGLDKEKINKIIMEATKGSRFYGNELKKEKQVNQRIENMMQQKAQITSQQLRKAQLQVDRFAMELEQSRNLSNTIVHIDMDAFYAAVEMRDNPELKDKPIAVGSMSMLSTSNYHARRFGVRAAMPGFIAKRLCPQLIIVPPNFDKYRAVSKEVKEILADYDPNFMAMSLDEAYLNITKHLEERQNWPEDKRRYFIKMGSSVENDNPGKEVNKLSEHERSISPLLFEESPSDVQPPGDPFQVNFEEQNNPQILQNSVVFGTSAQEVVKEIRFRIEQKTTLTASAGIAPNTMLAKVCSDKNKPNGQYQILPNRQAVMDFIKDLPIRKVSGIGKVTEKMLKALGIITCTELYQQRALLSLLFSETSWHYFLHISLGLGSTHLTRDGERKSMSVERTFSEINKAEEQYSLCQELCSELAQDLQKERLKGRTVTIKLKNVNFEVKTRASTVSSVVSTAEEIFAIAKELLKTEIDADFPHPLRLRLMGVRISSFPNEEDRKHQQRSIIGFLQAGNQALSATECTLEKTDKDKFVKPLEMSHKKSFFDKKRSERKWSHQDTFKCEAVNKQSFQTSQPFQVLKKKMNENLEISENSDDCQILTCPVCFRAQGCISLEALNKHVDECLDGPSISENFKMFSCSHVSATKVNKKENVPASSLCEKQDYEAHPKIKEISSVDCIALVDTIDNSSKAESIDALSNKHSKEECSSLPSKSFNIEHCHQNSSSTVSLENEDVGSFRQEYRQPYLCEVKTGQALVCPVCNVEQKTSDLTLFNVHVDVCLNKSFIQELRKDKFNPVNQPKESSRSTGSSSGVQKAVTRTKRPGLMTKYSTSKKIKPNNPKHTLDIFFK
The test system of another data set is Mus musculus. The experiment in a line: Antiinflammatory activity in mouse assessed as inhibition of TPA-induced mouse ear edema at 500 ug/ear administered 30 mins before TPA challenge measured after 7 hrs relative to untreated control. Format: functional, organism-based. A digest of the protocol: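 Compound (500 µg) applied to one mouse ear; 30 min later TPA (0.5 µg) applied to both ears. Edema scored after 7 h and expressed as percentage of edema. Mean ± SE, n = 6.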

The species entered for the next data set is Bos taurus. Kind of data set: Inhibition of calf DNA polymerase alpha using poly(dA)/oligo(dT)18 (A/T = 2/1) and dTTP as the DNA template-primer and nucleotide substrate at 10 uM after 60 mins. In outline:
as §1

The next data set concerns RAW264.7. The experiment in a line: Cytotoxicity against mouse RAW264.7 cells at 5 uM. Format: cell-based. The note with it: raw264.7, 5 µM.
A further data set deals with Nucleic Acid. Kind of data set: Binding affinity to DNA assessed as thermal transition of DNA relative to control. The format is nucleic-acid assay.
Another data set concerns the target T7 RNA polymerase (Enterobacteria phage T7, UniProt P00573). The experiment in a line: Inhibition of T7 RNA polymerase using salmon sperm DNA and [3H]UTP at 25 degree C after 30 mins by liquid scintillation counting. More on the design: species or system Escherichia phage T7.
Data set [5] concerns the target DNA polymerase I, thermostable (Thermus aquaticus, UniProt P19821). The experiment in a line: Inhibition of Taq polymerase using poly(dA)/oligo(dT)18 (A/T = 2/1) and dTTP as the DNA template-primer and nucleotide substrate at 74 degree C after 60 mins. In outline:
as §1

For data set [6], the target named is T1, DNA polymerase lambda (Homo sapiens) (UniProt Q9UGP5).
T1 sequence (whole entry): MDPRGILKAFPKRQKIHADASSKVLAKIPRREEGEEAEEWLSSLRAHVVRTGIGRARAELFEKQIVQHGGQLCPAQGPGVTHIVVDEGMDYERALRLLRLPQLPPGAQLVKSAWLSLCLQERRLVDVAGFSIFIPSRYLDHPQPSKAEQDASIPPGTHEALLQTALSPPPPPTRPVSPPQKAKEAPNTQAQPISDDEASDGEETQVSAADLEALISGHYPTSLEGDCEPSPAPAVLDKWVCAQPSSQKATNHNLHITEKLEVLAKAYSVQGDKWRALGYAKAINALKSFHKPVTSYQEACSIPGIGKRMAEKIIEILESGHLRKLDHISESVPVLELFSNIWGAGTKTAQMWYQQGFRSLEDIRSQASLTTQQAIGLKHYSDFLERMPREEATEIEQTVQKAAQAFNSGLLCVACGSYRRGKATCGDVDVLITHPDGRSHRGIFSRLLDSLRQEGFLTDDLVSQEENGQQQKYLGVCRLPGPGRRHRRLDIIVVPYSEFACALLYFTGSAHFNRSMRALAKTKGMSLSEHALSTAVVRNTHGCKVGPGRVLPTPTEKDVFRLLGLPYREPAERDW
Kind of data set: Inhibition of recombinant His-tagged human DNA polymerase lambda using poly(dA)/oligo(dT)18 (A/T = 2/1) and dTTP as the DNA template-primer and nucleotide substrate at 10 uM after 60 mins. In outline: as §1

In another data set the target is DNA polymerase beta (Rattus norvegicus, UniProt P06766). The experiment in a line: Inhibition of rat pol beta using poly(dA)/oligo(dT)18 (A/T = 2/1) and dTTP as the DNA template-primer and nucleotide substrate after 60 mins. In outline: as §1
Data set [7] deals with DNA nucleotidylexotransferase (Bos taurus, UniProt P06526). Kind of data set: Inhibition of calf thymus TdT using oligo(dT)18 (3'-OH) and dTTP as the DNA template-primer and nucleotide substrate after 60 mins. In outline: as §1
Chain of DNA nucleotidylexotransferase (P06526 whole entry): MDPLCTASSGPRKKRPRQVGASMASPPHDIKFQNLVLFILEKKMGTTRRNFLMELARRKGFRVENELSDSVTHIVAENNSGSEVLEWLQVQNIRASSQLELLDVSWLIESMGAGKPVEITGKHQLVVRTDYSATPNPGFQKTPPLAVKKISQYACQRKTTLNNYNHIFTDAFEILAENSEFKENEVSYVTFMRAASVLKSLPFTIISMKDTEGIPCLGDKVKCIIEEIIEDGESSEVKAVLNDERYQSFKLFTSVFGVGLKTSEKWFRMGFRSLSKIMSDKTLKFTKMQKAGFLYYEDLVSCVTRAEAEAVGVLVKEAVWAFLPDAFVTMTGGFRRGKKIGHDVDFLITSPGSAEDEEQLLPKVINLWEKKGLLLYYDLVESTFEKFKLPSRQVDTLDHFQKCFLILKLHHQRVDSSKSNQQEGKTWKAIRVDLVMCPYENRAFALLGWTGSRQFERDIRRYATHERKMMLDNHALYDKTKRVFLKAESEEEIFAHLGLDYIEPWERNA

This is an account of results in ChEMBL document CHEMBL1914406, “Inhibitory effect of novel 5-O-acyl juglones on mammalian DNA polymerase activity, cancer cell growth and inflammatory response” (Bioorg Med Chem, 2011).

Activity calls are given as the source filed them. No cut-off for these calls is given here.

A word on the IC50: it is the concentration that gives 50% inhibition. A lower IC50 goes with higher potency.

Chain of Deoxyribonuclease-1 (P00639 whole entry): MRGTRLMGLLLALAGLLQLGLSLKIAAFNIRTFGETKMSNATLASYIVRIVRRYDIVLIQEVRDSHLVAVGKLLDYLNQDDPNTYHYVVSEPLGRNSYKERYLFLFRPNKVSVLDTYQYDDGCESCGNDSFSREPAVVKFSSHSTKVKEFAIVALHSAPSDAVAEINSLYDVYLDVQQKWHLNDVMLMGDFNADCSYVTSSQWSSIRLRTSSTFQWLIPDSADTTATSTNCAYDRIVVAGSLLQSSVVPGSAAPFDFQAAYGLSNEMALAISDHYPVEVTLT
Chain of DNA-directed DNA/RNA polymerase mu (Q9NP87 whole entry): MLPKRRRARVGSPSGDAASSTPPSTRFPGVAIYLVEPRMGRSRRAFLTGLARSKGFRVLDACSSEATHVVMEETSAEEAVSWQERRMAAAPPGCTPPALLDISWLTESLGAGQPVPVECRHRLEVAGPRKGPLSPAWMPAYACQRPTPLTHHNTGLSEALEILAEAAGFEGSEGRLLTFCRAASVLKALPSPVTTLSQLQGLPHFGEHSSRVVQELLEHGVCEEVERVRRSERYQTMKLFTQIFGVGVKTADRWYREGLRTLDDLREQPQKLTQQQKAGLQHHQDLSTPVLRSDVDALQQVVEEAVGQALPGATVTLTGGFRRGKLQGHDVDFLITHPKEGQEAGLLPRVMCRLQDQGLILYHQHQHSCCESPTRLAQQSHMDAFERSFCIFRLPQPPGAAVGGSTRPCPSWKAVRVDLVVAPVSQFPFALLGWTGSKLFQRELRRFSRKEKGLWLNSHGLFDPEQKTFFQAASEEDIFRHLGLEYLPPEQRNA
Chain of DNA polymerase I, thermostable (P19821 whole entry): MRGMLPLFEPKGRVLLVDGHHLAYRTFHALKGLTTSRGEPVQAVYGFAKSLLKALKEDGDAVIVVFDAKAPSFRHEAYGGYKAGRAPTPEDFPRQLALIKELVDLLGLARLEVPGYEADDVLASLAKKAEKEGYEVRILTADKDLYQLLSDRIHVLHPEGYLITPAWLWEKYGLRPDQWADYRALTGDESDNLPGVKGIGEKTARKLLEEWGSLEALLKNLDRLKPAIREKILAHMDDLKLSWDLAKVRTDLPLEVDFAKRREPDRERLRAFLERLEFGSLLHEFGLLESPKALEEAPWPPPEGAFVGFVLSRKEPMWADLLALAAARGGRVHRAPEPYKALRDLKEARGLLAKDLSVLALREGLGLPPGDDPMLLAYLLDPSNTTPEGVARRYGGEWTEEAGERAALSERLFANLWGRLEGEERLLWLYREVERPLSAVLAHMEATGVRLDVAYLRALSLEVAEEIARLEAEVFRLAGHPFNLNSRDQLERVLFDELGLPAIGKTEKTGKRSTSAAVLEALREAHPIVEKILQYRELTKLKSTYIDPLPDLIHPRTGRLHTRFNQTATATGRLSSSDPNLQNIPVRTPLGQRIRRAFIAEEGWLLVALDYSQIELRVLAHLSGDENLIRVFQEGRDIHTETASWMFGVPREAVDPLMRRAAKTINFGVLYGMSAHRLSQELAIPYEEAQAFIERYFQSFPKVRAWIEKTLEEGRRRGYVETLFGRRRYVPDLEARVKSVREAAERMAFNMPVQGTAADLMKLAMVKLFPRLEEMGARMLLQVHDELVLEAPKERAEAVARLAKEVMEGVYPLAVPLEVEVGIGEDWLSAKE
Chain of DNA-directed DNA polymerase (P04415 whole entry): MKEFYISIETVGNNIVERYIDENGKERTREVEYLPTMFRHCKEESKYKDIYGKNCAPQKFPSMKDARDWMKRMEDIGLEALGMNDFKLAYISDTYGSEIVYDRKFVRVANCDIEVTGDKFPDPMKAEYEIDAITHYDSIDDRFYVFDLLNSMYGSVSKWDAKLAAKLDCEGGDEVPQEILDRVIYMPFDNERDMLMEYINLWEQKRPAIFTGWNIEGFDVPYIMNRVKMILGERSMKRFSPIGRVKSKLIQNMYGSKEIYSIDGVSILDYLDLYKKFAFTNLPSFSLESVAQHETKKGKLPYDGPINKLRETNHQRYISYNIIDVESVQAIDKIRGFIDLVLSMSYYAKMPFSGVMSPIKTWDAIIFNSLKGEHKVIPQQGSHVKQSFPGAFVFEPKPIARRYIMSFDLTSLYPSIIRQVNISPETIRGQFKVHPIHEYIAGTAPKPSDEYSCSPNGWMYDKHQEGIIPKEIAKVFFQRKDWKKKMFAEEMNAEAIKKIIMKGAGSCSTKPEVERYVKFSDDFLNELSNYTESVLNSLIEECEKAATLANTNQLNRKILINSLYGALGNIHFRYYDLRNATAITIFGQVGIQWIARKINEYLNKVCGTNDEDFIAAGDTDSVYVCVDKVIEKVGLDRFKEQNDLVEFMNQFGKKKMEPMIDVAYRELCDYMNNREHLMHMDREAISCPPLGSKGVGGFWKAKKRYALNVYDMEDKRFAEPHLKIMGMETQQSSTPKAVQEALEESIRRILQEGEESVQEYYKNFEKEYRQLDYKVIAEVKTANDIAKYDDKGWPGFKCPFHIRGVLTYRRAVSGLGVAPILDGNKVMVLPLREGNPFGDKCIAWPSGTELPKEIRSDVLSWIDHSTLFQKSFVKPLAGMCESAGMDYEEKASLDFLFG
Chain of T7 RNA polymerase (P00573 whole entry): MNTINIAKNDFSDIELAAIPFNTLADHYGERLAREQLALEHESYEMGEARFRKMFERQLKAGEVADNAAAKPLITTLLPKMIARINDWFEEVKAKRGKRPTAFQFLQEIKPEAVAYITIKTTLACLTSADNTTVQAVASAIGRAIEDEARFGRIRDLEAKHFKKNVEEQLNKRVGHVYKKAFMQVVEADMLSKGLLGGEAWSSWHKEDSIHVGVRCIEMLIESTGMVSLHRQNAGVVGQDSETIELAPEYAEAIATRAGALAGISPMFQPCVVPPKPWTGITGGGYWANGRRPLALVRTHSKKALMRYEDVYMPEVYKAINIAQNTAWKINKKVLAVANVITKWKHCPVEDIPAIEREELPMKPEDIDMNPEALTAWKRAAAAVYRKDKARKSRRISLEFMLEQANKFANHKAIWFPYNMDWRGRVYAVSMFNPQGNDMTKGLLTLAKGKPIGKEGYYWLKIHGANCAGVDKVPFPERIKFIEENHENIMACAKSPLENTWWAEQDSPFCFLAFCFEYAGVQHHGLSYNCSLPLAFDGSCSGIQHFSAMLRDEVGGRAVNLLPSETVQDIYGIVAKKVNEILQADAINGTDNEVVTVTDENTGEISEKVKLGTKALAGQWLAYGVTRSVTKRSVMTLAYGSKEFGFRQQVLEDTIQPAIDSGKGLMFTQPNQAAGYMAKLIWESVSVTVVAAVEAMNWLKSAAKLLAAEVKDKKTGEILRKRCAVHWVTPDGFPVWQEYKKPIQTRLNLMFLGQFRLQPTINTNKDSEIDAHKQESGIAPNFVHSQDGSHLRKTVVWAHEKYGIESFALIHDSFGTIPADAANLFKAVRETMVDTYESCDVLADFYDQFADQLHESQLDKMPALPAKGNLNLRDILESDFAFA

As for `CCCCCCCCCCCC(=O)Oc1cccc2c1C(=O)C=CC2=O`, the inhibition result (in the data set filed under Homo sapiens; in the data set filed under Bos taurus; in data set [6]) was “Active” in each case. For the same compound, the 50% inhibitory concentration (IC50) on Deoxyribonuclease-1 was greater than 100 µM; in data set [1], 7.9 µM; in data set [2] it was greater than 100 µM; in data set [3], greater than 100 µM; in data set [4] it was 6.3 µM; against DNA polymerase kappa it was 6.8 µM. The half-maximal inhibitory concentration (IC50) against T7 RNA polymerase was greater than 100 µM; in [5] it was greater than 100 µM; against DNA polymerase beta it was 7.6 µM; in [7], 8.4 µM. For the same compound, the outcome in the data set with Mus musculus was Active. For the same compound, the Activity entry in the data set on RAW264.7 was “Non-toxic”. Further, in the data set with Nucleic Acid, the outcome was inactive.

Consider `CCCCCCCC/C=C\CCCCCCCC(=O)Oc1cccc2c1C(=O)C=CC2=O`, for which the inhibition result (in the data set filed under Homo sapiens; in the data set filed under Bos taurus; in data set [6]) was “Active” each time. Moreover, the concentration for half-maximal inhibition (IC50) was greater than 100 µM on Deoxyribonuclease-1; 10.8 µM in [1]; greater than 100 µM in data set [2]; greater than 200 µM in data set [3]; 0.68 µM in data set [4]; 8.1 µM on DNA polymerase kappa. Besides, the half-inhibitory concentration (IC50) against T7 RNA polymerase is greater than 100 µM; in data set [5] it was greater than 100 µM; at DNA polymerase beta, 11.5 µM; in [7] it was 11.9 µM. In addition, the outcome in the data set on Mus musculus was Active. Further, the Activity result in the data set on RAW264.7 was “Non-toxic”. For the same compound, in the data set with Nucleic Acid, the outcome was inactive.
